Measured values: ChEMBL document CHEMBL3244146, “Pyranenamines: a new series of antiallergic compounds” (1979)

Tests used:
Type in all cases: functional
[1] = system: Rattus norvegicus; experiment: Antiallergic activity in rat assessed as inhibition of egg albumin-induced passive cutaneous anaphylaxis at 0.5 mg/kg, iv treated for 30 secs followed by egg albumin-challenge measured after 30 mins relative to control; conditions: 0.5 h
[2] = system: Rattus norvegicus; experiment: Antiallergic activity in rat assessed as inhibition of egg albumin-induced passive cutaneous anaphylaxis at 25 mg/kg, po treated for 15 mins followed by egg albumin-challenge measured after 30 mins relative to control
How it was run: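 Oral PCA in rats: intradermal antiserum at four back sites (dose giving ~12×12 mm wheal), compound po 48 h later, 15 min before iv challenge with 0.5 mL saline containing 5 mg Evans blue plus 5 mg egg albumin; skin bluing read 30 min after challenge on two axes per wheal; six rats per dose versus ≥6 vehicle controls; percent inhibition from mean wheal size, one-sided t test.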

[3] = system: Rattus norvegicus; experiment: Antiallergic activity in iv dosed rat assessed as inhibition of egg albumin-induced passive cutaneous anaphylaxis treated for 30 secs followed by egg albumin-challenge measured after 30 mins; conditions: 0.5 h, read-out: ID50 (the source's name)

Row | SMILES | inhibition in vivo at 0.5 mg/kg [1] [%] | inhibition in vivo at 25 mg/kg [2] [%] | ED50 [3] [mg/kg]
1 | CC(=O)C1=C(O)/C(=C(\C)Nc2ccc(Br)cc2)C(=O)OC1=O | 0 | – | –
2 | CC(=O)C1=C(O)/C(=C(\C)Nc2cccc(S(N)(=O)=O)c2)C(=O)OC1=O | 45 | – | –
3 | CC(=O)C1=C(O)/C(=C(\C)Nc2ccc(S(N)(=O)=O)cc2)C(=O)OC1=O | 12 | – | –
4 | CC(=O)C1=C(O)/C(=C(\C)Nc2ccccc2O)C(=O)OC1=O | – | -12 | 2.8
5 | CC(=O)C1=C(O)/C(=C(\C)Nc2cccc(O)c2)C(=O)OC1=O | – | 0 | 1.6
6 | CC(=O)Oc1ccc(N/C(C)=C2\C(=O)OC(=O)C(C(C)=O)=C2O)cc1 | 41 | – | –
7 | CCC(=O)Oc1ccc(N/C(C)=C2\C(=O)OC(=O)C(C(C)=O)=C2O)cc1 | 16 | – | –
8 | CCCC(=O)Oc1ccc(N/C(C)=C2\C(=O)OC(=O)C(C(C)=O)=C2O)cc1 | – | – | 1.5
9 | CCCCC(=O)Oc1ccc(N/C(C)=C2\C(=O)OC(=O)C(C(C)=O)=C2O)cc1 | 34 | 36 | –
10 | CCCCCC(=O)Oc1ccc(N/C(C)=C2\C(=O)OC(=O)C(C(C)=O)=C2O)cc1 | – | – | 12.1
11 | CCCCCCC(=O)Oc1ccc(N/C(C)=C2\C(=O)OC(=O)C(C(C)=O)=C2O)cc1 | 21 | – | –
12 | CC(=O)C1=C(O)/C(=C(\C)Nc2ccc(OC(=O)C(C)(C)C)cc2)C(=O)OC1=O | 3 | – | –
13 | CC(=O)C1=C(O)/C(=C(\C)Nc2ccc(OC(N)=O)cc2)C(=O)OC1=O | 19 | – | –
14 | CC(=O)C1=C(O)/C(=C(\C)Nc2ccc(OC(=O)NC3C=CC=CC=C3)cc2)C(=O)OC1=O | 22 | – | –
15 | CC(=O)C1=C(O)/C(=C(\C)Nc2cccc(OCC(=O)O)c2)C(=O)OC1=O | 6 | – | –
16 | CC(=O)C1=C(O)/C(=C(\C)Nc2ccc(OCC(=O)O)cc2)C(=O)OC1=O | – | 2 | 0.5
17 | CC(=O)C1=C(O)/C(=C(\C)Nc2ccc(S)cc2)C(=O)OC1=O | – | – | 1.9
18 | CC(=O)C1=C(O)/C(=C(\C)Nc2ccccc2N)C(=O)OC1=O | – | – | 27.5
19 | CC(=O)C1=C(O)/C(=C(\C)Nc2cccc(N)c2)C(=O)OC1=O | – | – | 0.3
20 | CNc1cccc(N/C(C)=C2\C(=O)OC(=O)C(C(C)=O)=C2O)c1 | -8 | – | –
21 | CC(=O)C1=C(O)/C(=C(\C)Nc2ccc(N)cc2)C(=O)OC1=O | 58 | 23 | –

Row | SMILES | inhibition in vivo at 0.5 mg/kg [1] [%] | inhibition in vivo at 25 mg/kg [2] [%] | ED50 [3] [mg/kg]
22 | CC(=O)C1=C(O)/C(=C(\C)Nc2cccc(NC(=N)NS(=O)(=O)c3ccc(C)cc3)c2)C(=O)OC1=O | 2 | – | –
23 | CC(=O)C1=C(O)/C(=C(\C)Nc2cccc(NC(=N)N)c2)C(=O)OC1=O.O=[N+]([O-])O | – | -7 | 0.9
24 | CC(=O)C1=C(O)/C(=C(\C)Nc2ccccc2NC=O)C(=O)OC1=O | 52 | 31 | –
25 | CC(=O)C1=C(O)/C(=C(\C)Nc2cccc(NC=O)c2)C(=O)OC1=O | 22 | – | –
26 | CC(=O)C1=C(O)/C(=C(\C)Nc2ccc(NC=O)cc2)C(=O)OC1=O | 49 | -6 | –
27 | CC(=O)Nc1ccccc1N/C(C)=C1\C(=O)OC(=O)C(C(C)=O)=C1O | -12 | – | –
28 | CC(=O)C1=C(O)/C(=C(\C)Nc2cccc(NC(N)=O)c2)C(=O)OC1=O | 45 | 6 | –
29 | CC(=O)C1=C(O)/C(=C(\C)Nc2ccc(NC(N)=O)cc2)C(=O)OC1=O | 38 | -17 | –
30 | CCC(=O)Nc1cccc(N/C(C)=C2\C(=O)OC(=O)C(C(C)=O)=C2O)c1 | – | 70 | 0.2
31 | CCC(=O)Nc1ccc(N/C(C)=C2\C(=O)OC(=O)C(C(C)=O)=C2O)cc1 | – | – | 1.6
32 | CC(=O)C1=C(O)/C(=C(\C)Nc2cccc(NC(=O)C(C)C)c2)C(=O)OC1=O | 72 | 46 | –
33 | CCCC(=O)Nc1cccc(N/C(C)=C2\C(=O)OC(=O)C(C(C)=O)=C2O)c1 | 58 | – | –
34 | CC(=O)CCC(=O)Nc1cccc(N/C(C)=C2\C(=O)OC(=O)C(C(C)=O)=C2O)c1 | – | – | 0.4
35 | CC(=O)C1=C(O)/C(=C(\C)Nc2cccc(N3C(=O)CCC3=O)c2)C(=O)OC1=O | 22 | – | –
36 | CC(=O)C1=C(O)/C(=C(\C)Nc2cccc(NS(C)(=O)=O)c2)C(=O)OC1=O | 28 | – | –
37 | CC(=O)C1=C(O)/C(=C(\C)Nc2ccc(NS(C)(=O)=O)cc2)C(=O)OC1=O | 20 | – | –
38 | CC(=O)C1=C(O)/C(=C(\C)Nc2cccc(NS(=O)(=O)c3ccccc3)c2)C(=O)OC1=O | – | 7 | 1.3
39 | CC(=O)C1=C(O)/C(=C(\C)Nc2ccc(NS(=O)(=O)c3ccccc3)cc2)C(=O)OC1=O | 4 | – | –
40 | CC(=O)C1=C(O)/C(=C(\C)Nc2cccc(NS(N)(=O)=O)c2)C(=O)OC1=O | 45 | 13 | –
41 | CC(=O)C1=C(O)/C(=C(\C)Nc2ccc(NS(N)(=O)=O)cc2)C(=O)OC1=O | – | 10 | 0.3
42 | CCOC(=O)Nc1cccc(N/C(C)=C2\C(=O)OC(=O)C(C(C)=O)=C2O)c1 | – | – | 0.4

Row | SMILES | inhibition in vivo at 0.5 mg/kg [1] [%] | inhibition in vivo at 25 mg/kg [2] [%] | ED50 [3] [mg/kg]
43 | CC(=O)NCc1cccc(N/C(C)=C2\C(=O)OC(=O)C(C(C)=O)=C2O)c1 | 4 | – | –
44 | CC(=O)C1=C(O)/C(=C(\C)Nc2cccc(C(N)=O)c2)C(=O)OC1=O | -16 | – | –
45 | CNC(=O)c1cccc(N/C(C)=C2\C(=O)OC(=O)C(C(C)=O)=C2O)c1 | 24 | – | –
46 | CCNC(=O)c1cccc(N/C(C)=C2\C(=O)OC(=O)C(C(C)=O)=C2O)c1 | -4 | – | –
47 | CC(=O)C1=C(O)/C(=C(\C)Nc2cccc(C(=O)N(C)C)c2)C(=O)OC1=O | 10 | – | –
48 | CC(=O)C1=C(O)/C(=C(\C)Nc2cccc(C(=O)NC3C(=O)NC(=O)NC3=O)c2)C(=O)OC1=O | 39 | – | –
49 | CNc1cc(N/C(C)=C2\C(=O)OC(=O)C(C(C)=O)=C2O)ccc1O | -6 | – | –
50 | CC(=O)NCc1cc(N/C(C)=C2\C(=O)OC(=O)C(C(C)=O)=C2O)ccc1O | 1 | – | –
51 | CC(=O)C1=C(O)/C(=C(\C)Nc2ccc3oc(C)nc3c2)C(=O)OC1=O | 13 | – | –
52 | COc1ccc(N/C(C)=C2\C(=O)OC(=O)C(C(C)=O)=C2O)cc1NC(C)=O | 27 | – | –
53 | CNC(=O)c1cc(N/C(C)=C2\C(=O)OC(=O)C(C(C)=O)=C2O)ccc1O | 38 | – | –
54 | CC(=O)C1=C(O)/C(=C(\C)Nc2ccc(O)c(NS(C)(=O)=O)c2)C(=O)OC1=O | 38 | – | –
55 | CC(=O)C1=C(O)/C(=C(\C)Nc2cc(C(F)(F)F)cc(C(F)(F)F)c2)C(=O)OC1=O | 14 | – | –
56 | CC(=O)C1=C(O)/C(=C(\C)Nc2cc(NS(=O)(=O)c3ccccc3)cc(NS(=O)(=O)c3ccccc3)c2)C(=O)OC1=O | -9 | – | –
57 | CC(=O)C1=C(O)/C(=C(\C)Nc2c(O)cccc2O)C(=O)OC1=O | -22 | – | –
58 | CC(=O)Nc1ccc(O)c(N/C(C)=C2\C(=O)OC(=O)C(C(C)=O)=C2O)c1 | 40 | 4 | –
59 | CC(=O)C1=C(O)/C(=C(\C)N2CCOCC2)C(=O)OC1=O | 2 | – | –
60 | CC(=O)c1c(O)oc(=O)c(C(C)=O)c1O | – | – | 14
61 | CCCCCC(=O)c1c(O)oc(=O)c(C(=O)CCCCC)c1O | – | – | 6
